# Measured values pooled from the literature.
# Target: BDNF/NT-3 growth factors receptor (NTRK2, Homo sapiens, UniProt Q16620)
SMILES,read-out,action,technique,tested at,inhibition
COc1cc2ncnc(Nc3ccc(Oc4ccccc4)cc3C)c2cc1OC,enzyme activity,inhibitor,,1 µM,11%
CNC(=O)c1cc(Oc2ccc(NC(=O)Nc3ccc(Cl)c(C(F)(F)F)c3)cc2)ccn1,cell-free assay,,,0.3 µM,14%
O=C(Nc1ccc(OC(F)(F)F)cc1)Nc1cccc(C(=O)Nc2ccc3[nH]ncc3c2)c1,enzyme activity,inhibitor,FRET,1 µM,14.5%
CC/C(=N\NC(=O)NCc1cccc(O)c1)c1ccc(O)c(C)c1O,enzyme activity,inhibitor,,0.1 µM,2.2%
CNC(=O)c1cc2c(Oc3ccc(NC(=O)C4(C(=O)Nc5ccc(F)cc5)CC4)cc3)ccnc2cc1OC,enzyme activity,inhibitor,radiometric,1 µM,100%
O=C(Nc1cccc(Cl)c1)Nc1cccc(C(=O)Nc2ccc3[nH]ncc3c2)c1,enzyme activity,inhibitor,FRET,1 µM,20.2%
COc1cc2ncnc(Nc3ccc(Oc4ccccc4)c(C)c3C)c2cc1OC,enzyme activity,inhibitor,,1 µM,-3%
CN1CC(Oc2cnc(C#N)cc2-c2ccn3nc(NC(=O)C4CC4)cc3c2)C1,enzyme activity,inhibitor,,1 µM,4%
CCCS(=O)(=O)Nc1ccc(F)c(C(=O)c2c[nH]c3ncc(-c4ccc(Cl)cc4)cc23)c1F,enzyme activity,inhibitor,,1 µM,< 10%
O=C(Nc1ccc(Cl)cc1)Nc1cccc(C(=O)Nc2ccc3[nH]ncc3c2)c1,enzyme activity,inhibitor,FRET,1 µM,18.8%
